Results taken from ChEMBL document CHEMBL4190330, “Discovery of Potent and Selective A2A Antagonists with Efficacy in Animal Models of Parkinson's Disease and Depression” (ACS Med Chem Lett, 2017).
Converted amounts (≈) assume the structure as drawn. The source made the active and inactive calls. No cut-off for these calls is given here.

Legend:
[1] = Systemic clearance in Wistar rat at 3 mg/kg, iv by LC-MS/MS analysis; assay type: ADME, organism-based; settings: in vivo
Summary of the method: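 Male Wistar rats, n = 4; iv dose 3 mg/kg in 10% NMP, 10% Cremophor EL, acetate buffer pH 4.2 q.s.; values are means.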

Homo sapiens [2] = species on record: Homo sapiens; test: Selectivity ratio of Ki for displacement of [3H]-DPCPX from human A1 receptor expressed in HEK293 cell membranes to Ki for displacement of [3H]ZM241385 from human A2A receptor expressed in HEK293 cell membranes
Summary of the method: (§1)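 Radioligand binding used membranes from HEK-293 cells overexpressing each human adenosine receptor isoform. Points were run in triplicate, and 8-concentration IC50 curves were plotted to give Ki. The selectivity value is the Ki at the off-target isoform divided by the Ki at hA2A.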

HepG2 = test: Cytotoxicity against human HepG2 cells after 24 hrs by MTT assay; assay type: cell-based; settings: HepG2, 24 h
[3] = Solubility of the compound at pH 7.4; assay type: physicochemical; settings: buffer
Rattus norvegicus = test: Protection against L-DOPA-induced dyskinesias in 6-OHDA-lesioned Wistar rat model of parkinson's disease assessed as reduction in abnormal involuntary movements at 0.3 to 3 mg/kg, po administered twice daily for 21 days measured every 7 days; assay type: functional, organism-based
Summary of the method: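 6-OHDA-lesioned rats given oral test compound (0.3-3 mg/kg) with L-DOPA, repeated daily; abnormal involuntary movements scored; mean ± SEM, n=6-7.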

[4] = Protein binding in rat plasma; assay type: ADME, cell-free; settings: read-out: PPB (converted)
[5] = Solubility of the compound at pH 4; assay type: physicochemical; settings: buffer
[6] = Protein binding in dog plasma; assay type: ADME, cell-free, Canis lupus familiaris; settings: read-out: PPB (converted)
Cytochrome P450 2D6 = Cytochrome P450 2D6 (Homo sapiens, UniProt P10635); test: Inhibition of CYP2D6 (unknown origin); assay type: ADME
[7] = Solubility of the compound at pH 2; assay type: physicochemical; settings: buffer
Adenosine receptor A2a = Adenosine receptor A2a (Rattus norvegicus, UniProt P30543); test: Antagonist activity at rat A2A receptor assessed as reduction in CGS-21680-induced cAMP level pretreated for 15 mins followed by CGS-21680 addition measured after 30 mins by HTRF assay; assay type: functional
Summary of the method: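 HTRF-based cAMP functional assay; each compound tested at 12 concentrations, every point in triplicate; Ki given as mean of two independent experiments (n=2).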

[8] = AUC (0 to t) in Wistar rat at 3 mg/kg, iv by LC-MS/MS analysis; assay type: ADME, organism-based; settings: in vivo
[9] = Protein binding in human plasma; assay type: ADME, cell-free; settings: read-out: PPB (converted)
[10] = Permeability across apical to basolateral side in human Caco2 cells; assay type: ADME, cell-based; settings: caco-2
[11] = molecular target: T1, Adenosine receptor A2b (Homo sapiens) (UniProt P29275); test: Antagonist activity at human A2B receptor expressed in HEK293 cell membranes assessed as inhibition of NECA-induced cAMP level at 10 uM pretreated for 15 mins followed by NECA addition measured after 15 mins by HTRF assay; assay type: functional, cell-based
T1 sequence (whole entry): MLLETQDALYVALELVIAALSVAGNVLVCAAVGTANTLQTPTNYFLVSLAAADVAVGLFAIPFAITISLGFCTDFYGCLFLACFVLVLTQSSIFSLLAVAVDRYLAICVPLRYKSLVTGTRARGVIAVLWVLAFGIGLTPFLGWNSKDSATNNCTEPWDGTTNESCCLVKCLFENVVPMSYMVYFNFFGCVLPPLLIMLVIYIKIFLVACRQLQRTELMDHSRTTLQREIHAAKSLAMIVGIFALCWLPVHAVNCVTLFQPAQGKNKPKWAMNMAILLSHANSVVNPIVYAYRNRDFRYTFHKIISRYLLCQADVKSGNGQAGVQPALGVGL
Summary of the method: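 HTRF cAMP functional assay on the human receptor isoform, run in triplicate at 12 concentrations with a top concentration of 10 µM, in two independent experiments. Inhibition at 10 µM is recorded where no Ki could be derived.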

[12] = Metabolic stability in dog liver microsomes assessed as metabolic rate; assay type: ADME, Canis lupus familiaris, microsome
Summary of the method: (§2)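 Liver microsomes (mouse, rat, dog, human) at 0.125 mg/mL protein; metabolic rate expressed as nmol/min/mg.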

[13] = Permeability across basolateral to apical side in human Caco2 cells; assay type: ADME, cell-based; settings: caco-2
Adenosine receptor A1 = molecular target: T2, Adenosine receptor A1 (Homo sapiens, UniProt P30542); test: Displacement of [3H]-DPCPX from human A1 receptor expressed in HEK293 cell membranes after 90 mins radioligand binding assay
T2 sequence (P30542 whole entry): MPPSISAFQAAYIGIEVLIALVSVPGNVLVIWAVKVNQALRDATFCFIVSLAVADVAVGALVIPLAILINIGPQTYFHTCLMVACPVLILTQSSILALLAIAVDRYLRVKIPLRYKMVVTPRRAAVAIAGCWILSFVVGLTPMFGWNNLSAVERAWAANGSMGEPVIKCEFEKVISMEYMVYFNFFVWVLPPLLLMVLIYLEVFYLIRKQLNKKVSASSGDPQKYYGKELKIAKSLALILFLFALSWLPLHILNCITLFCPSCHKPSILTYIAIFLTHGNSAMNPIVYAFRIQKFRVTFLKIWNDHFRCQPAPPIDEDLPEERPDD
Summary of the method: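 Membranes from HEK-293 cells overexpressing the relevant human adenosine receptor subtype; all points in triplicate; Ki derived from 8-concentration IC50 curves.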

[14] = Metabolic stability in mouse liver microsomes assessed as metabolic rate; assay type: ADME, microsome; summary of the method: as §2
Homo sapiens [15] = species on record: Homo sapiens; test: Selectivity ratio of Ki for displacement of [3H]-MRS-1754 from human A2B receptor expressed in HEK293 cell membranes to Ki for displacement of [3H]ZM241385 from human A2A receptor expressed in HEK293 cell membranes; summary of the method: as §1
Mus musculus = test: Antidepressant-like activity in po dosed mouse assessed as reduction in immobility time treated 1 hr prior to testing measured for 6 mins by tail suspension test
[16] = Metabolic stability in human liver microsomes assessed as metabolic rate; assay type: ADME, microsome; summary of the method: as §2
Homo sapiens [17] = species on record: Homo sapiens; test: Selectivity ratio of Ki for displacement of [3H]-HEMADO from human A3 receptor expressed in HEK293 cell membranes to Ki for displacement of [3H]ZM241385 from human A2A receptor expressed in HEK293 cell membranes; summary of the method: as §1
[18] = molecular target: T3, Nuclear receptor subfamily 1 group I member 2 (Homo sapiens, UniProt O75469); test: Transactivation of recombinant human PXR expressed in HepG2 cells after 42 hrs by dual luciferase reporter gene assay; assay type: ADME, cell-based
T3 sequence (O75469 whole entry): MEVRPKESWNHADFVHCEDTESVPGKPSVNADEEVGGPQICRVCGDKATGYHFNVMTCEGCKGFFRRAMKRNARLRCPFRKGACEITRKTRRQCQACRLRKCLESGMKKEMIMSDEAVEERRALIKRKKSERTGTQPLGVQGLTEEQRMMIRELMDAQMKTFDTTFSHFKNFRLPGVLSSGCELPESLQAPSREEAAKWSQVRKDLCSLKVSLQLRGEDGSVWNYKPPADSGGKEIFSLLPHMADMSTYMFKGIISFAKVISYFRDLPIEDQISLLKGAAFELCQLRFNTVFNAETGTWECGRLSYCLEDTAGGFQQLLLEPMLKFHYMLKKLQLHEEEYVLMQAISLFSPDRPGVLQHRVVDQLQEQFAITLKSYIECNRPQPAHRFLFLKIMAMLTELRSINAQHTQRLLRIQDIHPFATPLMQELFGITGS

Cytochrome P450 2D6, sequence (P10635 whole entry): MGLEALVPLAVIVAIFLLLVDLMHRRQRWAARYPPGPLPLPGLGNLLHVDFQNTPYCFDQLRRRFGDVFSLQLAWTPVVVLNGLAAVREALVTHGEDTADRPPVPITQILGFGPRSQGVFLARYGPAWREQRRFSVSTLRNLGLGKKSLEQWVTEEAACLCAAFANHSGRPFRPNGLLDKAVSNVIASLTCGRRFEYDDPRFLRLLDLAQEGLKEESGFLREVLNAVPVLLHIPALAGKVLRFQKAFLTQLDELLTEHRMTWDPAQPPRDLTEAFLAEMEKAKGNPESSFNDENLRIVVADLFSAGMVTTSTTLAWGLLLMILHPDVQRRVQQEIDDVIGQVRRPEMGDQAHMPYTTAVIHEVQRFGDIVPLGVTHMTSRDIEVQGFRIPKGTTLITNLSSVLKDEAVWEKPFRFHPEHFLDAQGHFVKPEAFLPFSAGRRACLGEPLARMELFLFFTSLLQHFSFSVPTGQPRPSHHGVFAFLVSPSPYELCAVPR
Adenosine receptor A2a, sequence (P30543 whole entry): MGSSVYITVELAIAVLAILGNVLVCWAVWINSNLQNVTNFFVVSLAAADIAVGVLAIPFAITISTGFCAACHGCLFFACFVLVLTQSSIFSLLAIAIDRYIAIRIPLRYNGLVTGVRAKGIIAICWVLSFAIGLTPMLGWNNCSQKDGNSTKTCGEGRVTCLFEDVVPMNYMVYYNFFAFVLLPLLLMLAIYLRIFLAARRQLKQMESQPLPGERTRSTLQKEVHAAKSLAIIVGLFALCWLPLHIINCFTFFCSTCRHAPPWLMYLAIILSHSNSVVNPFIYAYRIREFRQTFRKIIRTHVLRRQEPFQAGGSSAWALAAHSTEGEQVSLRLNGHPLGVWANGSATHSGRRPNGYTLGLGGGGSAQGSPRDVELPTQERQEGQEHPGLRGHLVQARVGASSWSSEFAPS

For `COCCOc1ccc(N2CCN(CCn3c(=O)n(C)c4c3nc(N)n3nc(-c5nccs5)nc43)CC2)cc1F`, the clearance [1] was 45 mL/min/kg, the Ratio Ki (Homo sapiens [2]) was > 1100 and the IC50 (HepG2) was > 30 µM. For the same molecule, the solubility [3] was 17 µM (≈ 9.67 µg/mL), the Activity (Rattus norvegicus) was “Active” and the fraction unbound [4] was 0.18. For the same molecule, the solubility [5] was 486 µM (≈ 276 µg/mL), the fraction unbound [6] was 0.22 and the IC50 (Cytochrome P450 2D6) was > 10 µM. For the same molecule, the solubility [7] was > 2000 µM, the Ki (Adenosine receptor A2a) was 0.00044 to 0.0044 µM and the AUC(0-t) [8] was 3.6 µM·h. For the same molecule, the fraction unbound [9] was 0.15, the permeability [10] was “Permeable” and the inhibition [11] was < 50%. The Drug metabolism [12] was 0.04 nmol/min/mg, the permeability [13] was “Permeable” and the Ki (Adenosine receptor A1) was 1.7 µM. The Drug metabolism [14] was 0.08 nmol/min/mg, the Ratio Ki (Homo sapiens [15]) was > 3000 and the ED50 (Mus musculus) was 0.7 mg/kg. The Drug metabolism [16] was 0.14 nmol/min/mg, the Ratio Ki (Homo sapiens [17]) was > 3000 and the EC50 [18] was > 60 µM.
